# Laboratory results: ChEMBL document CHEMBL1772948, “Chemistry and biology of macrolide antiparasitic agents” (J Med Chem, 2011)
# The source made the active and inactive calls. The rule behind the calls is not given here.
# Columns and labels:
# Toxoplasma gondii [1] = experiment: Antiparasitic activity against green fluorescent protein expressing hwgprt deficient Toxoplasma gondii RH infected in HFF assessed as reduction of ycf24/UPRT genes copy number ratio at 0.1 uM treated for 48 hrs after 6 hrs infection followed by reinoculated into fresh HFF monolayers measured after 48 hrs by RT-PCR analysis; type: functional
# Outline: (§1)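 Tachyzoites were seeded on confluent HFF monolayers in 6-well plates at 2×10^5 per well, in DMEM with 10% FBS and 1% PS at 37 °C, 5% CO2. After 6 h pre-infection, the medium was replaced with medium containing compound for 42 h. Released parasites were reinoculated into fresh HFF without drug for 48 h, collected by centrifugation, and measured by qPCR as the ratio of plastid ycf24 to nuclear UPRT copies. At least triplicate.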
# Toxoplasma gondii [2] = experiment: Antiparasitic activity against green fluorescent protein expressing […] deficient Toxoplasma gondii RH infected in HFF assessed as reduction of ycf24/UPRT genes copy number ratio at 0.1 uM treated for 48 hrs immediately after infection followed by reinoculated into fresh HFF monolayers measured after 48 hrs by RT-PCR analysis; type: functional
# Outline: (§2)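 Tachyzoites were seeded on confluent HFF in 6-well plates at 2×10^5 per well, in DMEM with 10% FBS and 1% PS at 37 °C, 5% CO2. Compound was added together with the parasite inoculum, and cultures ran 48 h. Harvested tachyzoites were reinoculated into fresh HFF without drug for a second cycle. Parasites were pelleted by centrifugation and the plastid ycf24 to nuclear UPRT copy ratio was read by qPCR (40 cycles, 94 °C 3 s / 60 °C 30 s). At least triplicate.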
# Toxoplasma gondii [3] = experiment: Antiparasitic activity against yellow fluorescent protein expressing Toxoplasma gondii 2F-1 treated 6 hrs after infection for 42 hrs followed by reinoculated into fresh HFF monolayers measured after 48 hrs; type: functional, organism-based
# Outline: (§3)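 Two-cycle protocol in HFF at 37 °C, 5% CO2, DMEM with 10% FBS. "0h": compound added with parasites, 48 h. "6h": parasites pre-incubated 6 h, uninvaded parasites removed, fresh medium with compound added, 42 h. Released tachyzoites were then harvested, purified and inoculated into fresh HFF without compound for the 2nd cycle. At least triplicate.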
# Toxoplasma gondii [4] = experiment: Antiparasitic activity against clindamycin-resistant Toxoplasma gondii 4 infected in HFF assessed as reduction of ycf24/UPRT genes copy number ratio at 10 uM treated for 48 hrs after 6 hrs infection followed by reinoculated into fresh HFF monolayers measured after 48 hrs by RT-PCR analysis; type: functional; outline: as §1
# HFF = experiment: Cytotoxicity against HFF after 48 hrs by MTS assay; type: cell-based; conditions: human
# Outline: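 Low-passage HFF seeded in 96-well plates and incubated 24h at 37 °C, then exposed to varying macrolide concentrations for 2 days; medium replaced with fresh medium plus MTS, 4h at 37 °C, absorbance 490 nm; CC50 = dose reducing viability by 50%.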
# Toxoplasma gondii [5] = experiment: Antiparasitic activity against green fluorescent protein expressing hwgprt deficient Toxoplasma gondii RH infected in HFF assessed as reduction of ycf24/UPRT genes copy number ratio at 10 uM treated for 42 hrs starting 6 hrs after infection followed by reinoculated into fresh HFF monolayers measured after 48 hrs by RT-PCR analysis
# Toxoplasma gondii [6] = experiment: Antiparasitic activity against green fluorescent protein expressing […] deficient Toxoplasma gondii RH infected in HFF assessed as decrease in density of parasitophorous vacuoles at 10 uM treated immediately after infection measured after 24 hrs by microscopic analysis; type: functional, organism-based
# Outline: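 GFP T. gondii RHΔhxgprt in HFF, compound (10 μM) added either with the inoculum ("0h") or after 6 h pre-infection and washing ("6h"); vacuoles per microscope field scored at 24 h, at least 20 random fields from each of three experiments.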
# Toxoplasma gondii [7] = experiment: Antiparasitic activity against green fluorescent protein expressing hwgprt deficient Toxoplasma gondii RH infected in HFF assessed as reduction of ycf24/UPRT genes copy number ratio at 10 uM […] followed by reinoculated into fresh HFF monolayers measured after 48 hrs by RT-PCR analysis; type: functional
# Toxoplasma gondii [8] = experiment: Antiparasitic activity against clindamycin-resistant Toxoplasma gondii 4 infected in HFF assessed as reduction of ycf24/UPRT genes copy number ratio at 1 uM treated for 48 hrs immediately after infection followed by reinoculated into fresh HFF monolayers measured after 48 hrs by RT-PCR analysis; type: functional
# Outline: (§4)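 Tachyzoites were seeded on confluent HFF in 6-well plates at 2×10^5 per well, in DMEM with 10% FBS and 1% PS at 37 °C, 5% CO2. Harvested tachyzoites were reinoculated into fresh HFF without drug for a second cycle. Parasites were pelleted by centrifugation and the plastid ycf24 to nuclear UPRT copy ratio was read by qPCR (40 cycles, 94 °C 3 s / 60 °C 30 s). At least triplicate.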
# Toxoplasma gondii [9] = experiment: Antiparasitic activity against green fluorescent protein expressing […] deficient Toxoplasma gondii RH infected in HFF at 5 uM treated 6 hrs after infection measured after 48 hrs; type: functional, organism-based
# Outline: (§5)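 GFP-expressing RHΔhxgprt tachyzoites were grown on HFF on glass coverslips in 12-well plates (2×10^4/well). Compound was added either with the parasites ("0h", 48 h) or after a 6 h pre-infection and medium change ("6h", 42 h). Parasites per vacuole were counted by fluorescence microscopy in at least 50 random vacuoles per well. Three independent experiments.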
# Toxoplasma gondii [10] = experiment: Antiparasitic activity against clindamycin-resistant Toxoplasma gondii 4 infected in HFF assessed as reduction of ycf24/UPRT genes copy number ratio at 1 uM treated for 48 hrs after 6 hrs infection followed by reinoculated into fresh HFF monolayers measured after 48 hrs by RT-PCR analysis; type: functional
# Bacillus subtilis = experiment: Antibacterial activity against Bacillus subtilis; type: functional
# Toxoplasma gondii [11] = experiment: Antiparasitic activity against green fluorescent protein expressing […] deficient Toxoplasma gondii RH infected in HFF at 5 uM treated immediately after infection measured after 48 hrs; type: functional, organism-based; outline: as §5
# Toxoplasma gondii [12] = experiment: Antiparasitic activity against yellow fluorescent protein expressing Toxoplasma gondii 2F-1 infected in HFF treated immediately after infection measured after 48 hrs; type: functional, organism-based; conditions: 2F-1, 48 h
# Toxoplasma gondii [13] = experiment: Antiparasitic activity against yellow fluorescent protein expressing Toxoplasma gondii 2F-1 infected in HFF treated 6 hrs after infection measured after 48 hrs; type: functional, organism-based
# Toxoplasma gondii [14] = experiment: Antiparasitic activity against Toxoplasma gondii 2F-1 expressing yellow fluorescent protein infected in HFF after 4 days; type: functional, organism-based; conditions: 2F-1, 96 h
# Toxoplasma gondii [15] = experiment: Antiparasitic activity against green fluorescent protein expressing hwgprt deficient Toxoplasma gondii RH infected in HFF assessed as reduction of ycf24/UPRT genes copy number ratio at 1 uM treated for 48 hrs after 6 hrs infection followed by reinoculated into fresh HFF monolayers measured after 48 hrs by RT-PCR analysis; type: functional
# Toxoplasma gondii [16] = experiment: Antiparasitic activity against green fluorescent protein expressing hwgprt deficient Toxoplasma gondii RH at 5 uM treated immediately after infection for 48 hrs followed by reinoculated into fresh HFF monolayers measured after 48 hrs; type: functional, organism-based; outline: as §3
# Toxoplasma gondii [17] = experiment: Antiparasitic activity against green fluorescent protein expressing […] deficient Toxoplasma gondii RH infected in HFF assessed as reduction of ycf24/UPRT genes copy number ratio at 1 uM treated for 48 hrs immediately after infection followed by reinoculated into fresh HFF monolayers measured after 48 hrs by RT-PCR analysis; type: functional; outline: as §4
# Toxoplasma gondii [18] = experiment: Antiparasitic activity against yellow fluorescent protein expressing Toxoplasma gondii 2F-1 treated immediately after infection for 48 hrs followed by reinoculated into fresh HFF monolayers measured after 48 hrs; type: functional, organism-based; conditions: 2F-1, 48 h; outline: as §3
# Toxoplasma gondii [19] = experiment: Antiparasitic activity against clindamycin-resistant Toxoplasma gondii 4 infected in HFF assessed as reduction of ycf24/UPRT genes copy number ratio at 0.1 uM treated for 48 hrs after 6 hrs infection followed by reinoculated into fresh HFF monolayers measured after 48 hrs by RT-PCR analysis; type: functional; outline: as §1
# Toxoplasma gondii [20] = experiment: Antiparasitic activity against green fluorescent protein expressing […] deficient Toxoplasma gondii RH infected in HFF assessed as parasite doubling time at 5 uM treated immediately after infection measured after 48 hrs; type: functional
# Outline: (§6)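 HFF were grown on glass coverslips in 12-well plates and infected with 2×10^4 GFP tachyzoites per well. Compound was added with the inoculum; the first cycle ran 48 h, and the second cycle ran in fresh HFF without drug. Parasites per vacuole were counted by fluorescence microscopy, at least 50 random vacuoles per well, to derive doubling time. Three independent experiments.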
# Toxoplasma gondii [21] = experiment: Antiparasitic activity against clindamycin-resistant Toxoplasma gondii 4 infected in HFF assessed as reduction of ycf24/UPRT genes copy number ratio at 0.1 uM treated for 48 hrs immediately after infection followed by reinoculated into fresh HFF monolayers measured after 48 hrs by RT-PCR analysis; type: functional; outline: as §2
# Toxoplasma gondii [22] = experiment: Antiparasitic activity against clindamycin-resistant Toxoplasma gondii 4 infected in HFF assessed as reduction of ycf24/UPRT genes copy number ratio at 10 uM treated for 48 hrs immediately after infection followed by reinoculated into fresh HFF monolayers measured after 48 hrs by RT-PCR analysis; type: functional; outline: as §2
# Toxoplasma gondii [23] = experiment: Antiparasitic activity against green fluorescent protein expressing hwgprt deficient Toxoplasma gondii RH at 5 uM treated 6 hrs after infection for 42 hrs followed by reinoculated into fresh HFF monolayers measured after 48 hrs; type: functional, organism-based; outline: as §3
# Toxoplasma gondii [24] = experiment: Antiparasitic activity against green fluorescent protein expressing […] deficient Toxoplasma gondii RH assessed as parasite doubling time at 5 uM treated immediately after infection for 48 hrs followed by reinoculated into fresh HFF monolayers measured after 48 hrs; type: functional; outline: as §6
smiles,measurement,setting,value
CC[C@H]1OC(=O)[C@H](C)[C@@H](O[C@H]2C[C@@](C)(OC)[C@@H](O)[C@H](C)O2)[C@H](C)[C@@H](O[C@@H]2O[C@H](C)C[C@H](N(C)C)[C@H]2O)[C@](C)(O)C[C@@H](C)CN(Cc2ccccc2)[C@H](C)[C@@H](O)[C@]1(C)O,Ratio,Toxoplasma gondii [1],17
same,Ratio,Toxoplasma gondii [2],13
same,IC50,Toxoplasma gondii [3],0.5 µM
same,Ratio,Toxoplasma gondii [4],5
same,CC50,HFF,32 µM
same,Ratio,Toxoplasma gondii [5],13
same,Activity,Toxoplasma gondii [6],Active
same,Ratio,Toxoplasma gondii [7],6
same,Ratio,Toxoplasma gondii [8],8
same,Activity,Toxoplasma gondii [9],Active
same,Ratio,Toxoplasma gondii [10],3
same,MIC,Bacillus subtilis,0.3 µM
same,Activity,Toxoplasma gondii [11],Active
same,IC50,Toxoplasma gondii [12],5 µM
same,IC50,Toxoplasma gondii [13],9 µM
same,IC50,Toxoplasma gondii [14],2 µM
same,Ratio,Toxoplasma gondii [15],5
same,Activity,Toxoplasma gondii [16],Active
same,Ratio,Toxoplasma gondii [17],7
same,IC50,Toxoplasma gondii [18],0.5 µM
same,Ratio,Toxoplasma gondii [19],15
same,Time,Toxoplasma gondii [20],9.5 h
same,Ratio,Toxoplasma gondii [21],23
same,Ratio,Toxoplasma gondii [22],11
same,Activity,Toxoplasma gondii [23],Active
same,Time,Toxoplasma gondii [24],>16 h
